Columns and labels:
[1] = test system: L1210; experiment: Antitumor activity against mouse L1210 cells intraperitoneally xenografted in ip dosed C3H/DBA2 F1 hybrid mouse assessed as increase in host lifespan administered daily for 5 days starting 24 hrs post-tumor implantation; type: functional
In short: (§1)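 10⁵ L1210 cells implanted ip into 18.5-22.5-g C3H/DBA2 F1 mice. Daily ip treatment for 5 days from 24 h after implant, as water-soluble salts (methanesulfonate or hydrochloride) or as homogenized suspensions in aqueous methylcellulose. Groups of six mice. Read-out is increase in life span (T/C% − 100) at the optimum dose (maximal life-span increase, mg/kg/day); 50-day survivors counted.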

[2] = Half life of the compound in 0.1 M mercaptoethanol buffer at pH 7.4 at 37 degC by thiolytic assay; type: physicochemical
[3] = test system: Blood; experiment: Stability in mouse blood assessed as 4'-(9-acridinylamino)methanesulfonanilide release at 37 degC; type: ADME, tissue-based
[4] = test system: L1210; experiment: Antitumor activity against mouse L1210 cells subcutaneously xenografted in ip dosed C3H/DBA2 F1 hybrid mouse assessed as increase in host lifespan administered daily for 5 days starting 24 hrs post-tumor implantation; type: functional
In short: as §1, with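 “implanted sc above the right axilla” for “implanted ip”, “ip dosing” for “ip treatment”, “salts” for “salts (methanesulfonate or hydrochloride)”, “mice. Increase” for “mice. Read-out is increase”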

[5] = test system: Mus musculus; experiment: Toxicity in ip dosed mouse assessed as optimum dose that providing maximum increase in life span administered qd for 1 to 5 days; type: organism-based; conditions: in vivo
In short: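 Mice were C3H/DBA2 F1 hybrids weighing 18.5-22.5 g. L1210 cells (10^5) were implanted ip or sc above the right axilla. Daily ip treatment began 24 h later and continued for 5 days (dq 1-5), given in water or as a homogenized suspension in aqueous methylcellulose. The optimum dose (mg/kg/day) is the one giving maximum life-span increase (T/C% - 100). Groups were six mice; 50-day survivors were counted.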

[6] = Lipophilic-hydrophilic balance, Rm of the compound by reversed-phase partition chromatography; type: physicochemical

| SMILES | ILS [1] | half-life [2] | Stability [3] | ILS [4] | Activity [5] | Rm [6] |
| --- | --- | --- | --- | --- | --- | --- |
| CC(=O)N(c1ccc(Nc2c3ccccc3nc3ccccc23)cc1)S(C)(=O)=O.Cl | 109% | 6.6 h | Unstable | 68% | 160 mg/kg | -0.14 |
| Br.CCCCCCCCCC(=O)N(c1ccc(Nc2c3ccccc3nc3cc(NC(C)=O)ccc23)cc1)S(C)(=O)=O | 98% |  |  | 65% | 50 mg/kg | 0.76 |
| Br.CCCCCCC(=O)N(c1ccc(Nc2c3ccccc3nc3cc(NC(C)=O)ccc23)cc1)S(C)(=O)=O | 71% |  |  | 47% | 14 mg/kg | 0.63 |
| CCCC(=O)N(c1ccc(Nc2c3ccccc3nc3cc(NC(C)=O)ccc23)cc1)S(C)(=O)=O.Cl | 98% |  |  | 62% | 50 mg/kg | 0.22 |
| CCCCC(=O)N(c1ccc(Nc2c3ccccc3nc3cc([N+](=O)[O-])ccc23)cc1)S(C)(=O)=O | 91% |  |  | 57% | 26 mg/kg | 0.32 |
| CCC(=O)N(c1ccc(Nc2c3ccccc3nc3ccccc23)cc1)S(C)(=O)=O.Cl | 88% |  |  | 56% | 300 mg/kg | 0.07 |
| COC(=O)N(c1ccc(Nc2c3ccccc3nc3ccccc23)cc1)S(C)(=O)=O.Cl | 67% |  |  | 36% | 250 mg/kg | 0.07 |
| CCCCCCCCC(=O)N(c1ccc(Nc2c3ccccc3nc3cc([N+](=O)[O-])ccc23)cc1)S(C)(=O)=O | 144% |  |  | 61% | 75 mg/kg | 0.71 |
| CS(=O)(=O)Nc1ccc(Nc2c3ccccc3nc3cc(N=[N+]=[N-])ccc23)cc1.Cl | 216% |  |  | 64% | 16 mg/kg | -0.02 |
| COc1cc(NS(C)(=O)=O)ccc1Nc1c2ccccc2nc2ccccc12 [AMSACRINE] | 114% |  |  | 27% | 6.7 mg/kg | 0.18 |
| CC(=O)Nc1ccc2c(Nc3ccc(N(C(=O)C(C)C)S(C)(=O)=O)cc3)c3ccccc3nc2c1.Cl | 93% |  |  | 57% | 50 mg/kg | 0.29 |
| CC(=O)Nc1ccc2c(Nc3ccc(N(C(C)=O)S(C)(=O)=O)cc3)c3ccccc3nc2c1.Cl | 118% |  |  | 43% | 28 mg/kg | -0.19 |
| CCC(C)C(=O)N(c1ccc(Nc2c3ccccc3nc3cc(NC(C)=O)ccc23)cc1)S(C)(=O)=O.Cl (configuration not stated) | 68% |  |  | 31% | 50 mg/kg | 0.38 |
| COc1cc(NS(C)(=O)=O)ccc1Nc1c2ccccc2nc2c(C)cccc12 | 111% |  |  | 47% | 6 mg/kg | 0.11 |
| Br.CCCCCCCCCCC(=O)N(c1ccc(Nc2c3ccccc3nc3cc(NC(C)=O)ccc23)cc1)S(C)(=O)=O | 64% |  |  | 39% | 30 mg/kg | 0.79 |
| COc1cc(NS(C)(=O)=O)ccc1Nc1c2ccccc2nc2cc(N=[N+]=[N-])ccc12.Cl | 118% |  |  | 47% | 8 mg/kg | 0.14 |
| CC(=O)N(c1ccc(Nc2c3ccccc3nc3cc([N+](=O)[O-])ccc23)cc1)S(C)(=O)=O | 138% |  |  | 61% | 50 mg/kg | -0.08 |
| CS(=O)(=O)Nc1ccc(Nc2c3ccccc3nc3ccccc23)cc1 | 107% |  |  | 28% | 45 mg/kg | 0 |
| CCCC(=O)N(c1ccc(Nc2c3ccc([N+](=O)[O-])cc3nc3c(C)cccc23)cc1)S(C)(=O)=O | 71% |  |  | 31% | 50 mg/kg | 0.31 |
| Br.CCCCCCCC(=O)N(c1ccc(Nc2c3ccccc3nc3cc(NC(C)=O)ccc23)cc1)S(C)(=O)=O | 83% |  |  | 45% | 22 mg/kg | 0.69 |
